pIC50: −log10 of the molar value. ≈ marks a conversion by molar mass, not a printed value. Square brackets hold non-standard residues; d marks the D form. Peptide text beside a SMILES is read from it. * marks the point of attachment. Phe(4-guanidino) = N=C(N)Nc1ccc(C[C@H](N)C(=O)O)cc1; Bip = N[C@@H](Cc1ccc(-c2ccccc2)cc1)C(=O)O; Dip = N[C@H](C(=O)O)C(c1ccccc1)c1ccccc1; NHBn = c1ccc(CN*)cc1
Key:
Staphylococcus aureus [1] = test: Antibacterial activity against methicillin-resistant Staphylococcus aureus by micro dilution method; assay type: functional
[2] = Apparent permeability of the compound by PAMPA; assay type: ADME
Staphylococcus aureus [3] = test: Antibacterial activity against Staphylococcus aureus by micro dilution method; assay type: functional
Escherichia coli = test: Antibacterial activity against Escherichia coli by micro dilution method; assay type: functional
[4] = target: T1, Solute carrier family 15 member 1 (Homo sapiens) (UniProt P46059); test: Activity of human PEPT1 expressed in Xenopus laevis oocytes assessed as induction of transport-associated flux rate current at 1 mM at -60 mV membrane potential by two-electrode voltage clamp method; assay type: cell-based; settings: Oocyte
T1 sequence (whole entry): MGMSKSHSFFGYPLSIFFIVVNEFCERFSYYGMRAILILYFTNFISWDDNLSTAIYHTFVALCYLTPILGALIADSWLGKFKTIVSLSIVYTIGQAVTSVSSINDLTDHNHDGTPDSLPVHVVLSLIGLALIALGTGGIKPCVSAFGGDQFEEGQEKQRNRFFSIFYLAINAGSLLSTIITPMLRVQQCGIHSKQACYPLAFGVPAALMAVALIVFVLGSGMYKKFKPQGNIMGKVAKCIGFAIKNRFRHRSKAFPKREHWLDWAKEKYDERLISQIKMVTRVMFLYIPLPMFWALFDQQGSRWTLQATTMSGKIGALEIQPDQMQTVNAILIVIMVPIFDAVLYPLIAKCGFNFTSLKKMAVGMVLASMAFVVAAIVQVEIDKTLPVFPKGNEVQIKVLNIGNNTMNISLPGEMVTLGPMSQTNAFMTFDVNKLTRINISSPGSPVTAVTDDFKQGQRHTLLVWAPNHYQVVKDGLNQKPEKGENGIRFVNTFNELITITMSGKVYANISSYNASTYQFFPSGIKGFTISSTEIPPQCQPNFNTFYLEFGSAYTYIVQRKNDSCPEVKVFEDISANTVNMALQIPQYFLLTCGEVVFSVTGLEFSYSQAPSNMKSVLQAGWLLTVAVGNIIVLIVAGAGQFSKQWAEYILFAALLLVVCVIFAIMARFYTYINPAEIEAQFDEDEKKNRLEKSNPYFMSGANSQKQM
Outline: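 Oocytes were collagenase-treated (2.5 mg/mL, 70 min) and injected with ~25 ng hPEPT1 cRNA, then held 3-5 days at 17 °C. Superfused at room temperature with MES-buffered Barth's, pH 6.5, clamped at -60 mV. Current is the difference with vs without test peptide, taken 20-30 s after application. Flux in pmol/(s cm²) assumes a 3.80 mm² oocyte surface. Mean of three oocytes.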

[5] = target: T1, Solute carrier family 15 member 1 (Homo sapiens); test: Inhibition of human PEPT1 expressed in Xenopus laevis oocytes assessed as effect on glycylsarcosine-induced transport-associated flux rate current at 0.25 to 1 mM at -60 mV membrane potential by two-electrode voltage clamp method; assay type: cell-based; settings: Oocyte
Outline: (§1)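 The hPEPT1 cRNA-injected oocytes were clamped at -60 mV in Barth's solution with HEPES replaced by MES (pH 6.5), at room temperature. Currents from 1 mM Gly-Sar were recorded with and without test peptide (0.25-1.0 mM) at steady state. Flux used a 3.80 mm² surface. Inhibition is residual current as % of the Gly-Sar current. IC50 was fitted from mean inhibitions by Michaelis-Menten.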

[6] = target: T1, Solute carrier family 15 member 1 (Homo sapiens); test: Inhibition of human PEPT1 expressed in Xenopus laevis oocytes assessed as Inhibition of glycylsarcosine-induced transport-associated current at 0.25 to 1 mM at -60 mV membrane potential by two-electrode voltage clamp method; assay type: cell-based; settings: Oocyte; outline: as §1
[7] = target: T2, Solute carrier family 15 member 1 (Homo sapiens, UniProt P46059); test: Inhibition of human PEPT1 expressed in Xenopus laevis oocytes assessed as inhibition of glycylsarcosine-induced transport-associated current at -60 mV membrane potential by two-electrode voltage clamp method; assay type: cell-based, Oocyte; outline: as §1
T2 sequence (P46059 whole entry): T1 sequence (whole entry)

Row | SMILES | MIC (Staphylococcus aureus [1]) [µg/mL] | Papp ([2]; read-out: Papp) [×10⁻⁶ cm/s] | MIC (Staphylococcus aureus [3]) [µg/mL] | MIC (Escherichia coli) [µg/mL] | Papp [2] [×10⁻⁶ cm/s] | Activity [4] [%] | Activity [5] | inhibition [6] [%] | pIC50 [7]
1 | N=C(N)NCCC[C@H](NC(=O)[C@H](Cc1ccccc1)NC(=O)[C@@H](N)CCCNC(=N)N)C(=O)NCc1ccccc1 (H-Arg-Phe-Arg-NHBn) | 75 (≈ 132 µM) | 2.31 | 150 (≈ 265 µM) | > 150 | – | – | – | – | –
2 | N=C(N)NCCC[C@H](NC(=O)[C@@H](N)CCCNC(=N)N)C(=O)N[C@@H](Cc1c[nH]c2ccccc12)C(=O)NCc1ccccc1 (H-Arg-Arg-Trp-NHBn) | 25 (≈ 41.3 µM) | 0.96 | 75 (≈ 124 µM) | > 150 | – | – | – | – | –
3 | NS(=O)(=O)c1cc2c(cc1Cl)N=CNS2(=O)=O [CHLOROTHIAZIDE] | – | – | – | – | 0.03 | – | – | – | –
4 | N=C(N)NCCC[C@H](NC(=O)[C@@H](N)Cc1ccc(-c2ccccc2)cc1)C(=O)O (H-[Bip]-Arg-OH) | – | – | – | – | – | 10.7 | – | – | –
5 | CC(C)(C)c1cc(C(C)(C)C)c2[nH]c(C(C)(C)C)c(C[C@H](N)C(=O)N[C@@H](CCCNC(=N)N)C(N)=O)c2c1 | 15 (≈ 28.4 µM) | 0.43 | 15 (≈ 28.4 µM) | > 150 | – | – | 34.8 pmol/(s.cm2) | 20.3 | 3.22
6 | N=C(N)NCCC[C@H](NC(=O)[C@@H](NC(=O)[C@@H](N)CCCNC(=N)N)C(c1ccccc1)c1ccccc1)C(N)=O (H-Arg-[Dip]-Arg-NH2) | > 150 | 0.83 | 100 (≈ 181 µM) | > 150 | – | – | – | – | –
7 | CC(C)(C)NCC(O)c1cc(O)cc(O)c1 (stereo not given) [TERBUTALINE] | – | 0.4 | – | – | – | – | – | – | –
8 | NC(N)=NCCC[C@H](NC(=O)[C@@H](N)Cc1c[nH]c2ccccc12)C(=O)NCc1ccccc1 (H-Trp-Arg-NHBn) | – | – | – | – | – | 1.2 | – | – | –
9 | CC(C)(C)c1cc(C(C)(C)C)c2[nH]c(C(C)(C)C)c(C[C@H](NC(=O)[C@@H](N)CCCNC(=N)N)C(=O)N[C@@H](CCCNC(=N)N)C(=O)NCc3ccccc3)c2c1 | 2.5 (≈ 3.23 µM) | – | 2.5 (≈ 3.23 µM) | 7.5 (≈ 9.69 µM) | – | – | – | – | –
10 | COCCc1ccc(OCC(O)CNC(C)C)cc1 (stereo not given) [METOPROLOL] | – | 3.23 | – | – | – | – | – | – | –
11 | NCCCC[C@H](NC(=O)[C@H](Cc1ccc(-c2ccccc2)cc1)NC(=O)[C@@H](N)CCCCN)C(=O)NCc1ccccc1 (H-Lys-[Bip]-Lys-NHBn) | 25 (≈ 42.6 µM) | 0.26 | 15 (≈ 25.6 µM) | > 150 | – | – | – | – | –
12 | N=C(N)NCCC[C@H](NC(=O)[C@@H](N)Cc1c[nH]c2ccccc12)C(=O)O (H-Trp-Arg-OH) | – | – | – | – | – | 43.5 | – | – | –
13 | N=C(N)NCCC[C@H](NC(=O)[C@@H](NC(=O)[C@@H](N)CCCNC(=N)N)C(c1ccccc1)c1ccccc1)C(=O)NCc1ccccc1 (H-Arg-[Dip]-Arg-NHBn) | 10 (≈ 15.6 µM) | 0.42 | 25 (≈ 38.9 µM) | > 150 | – | – | – | – | –
14 | N=C(N)NCCC[C@H](N)C(=O)N[C@@H](Cc1c[nH]c2ccccc12)C(=O)N[C@@H](Cc1ccc(NC(=N)N)cc1)C(=O)NCc1ccccc1 (H-Arg-Trp-[Phe(4-guanidino)]-NHBn) | 10 (≈ 15.3 µM) | 0.47 | 50 (≈ 76.5 µM) | > 150 | – | – | – | – | –
15 | NCCCC[C@H](NC(=O)[C@H](Cc1ccc(-c2ccccc2)cc1)NC(=O)[C@@H](N)CCCCN)C(N)=O (H-Lys-[Bip]-Lys-NH2) | – | 0.06 | > 200 | – | – | – | – | – | –
16 | N=C(N)NCCC[C@H](NC(=O)[C@H](Cc1ccc(-c2ccccc2)cc1)NC(=O)[C@@H](N)CCCNC(=N)N)C(=O)NCc1ccccc1 (H-Arg-[Bip]-Arg-NHBn) | 5 (≈ 7.78 µM) | 0.01 | 5 (≈ 7.78 µM) | 100 (≈ 156 µM) | – | – | – | – | –
17 | N=C(N)Nc1ccc(C[C@H](NC(=O)[C@H](Cc2ccc(-c3ccccc3)cc2)NC(=O)[C@@H](N)Cc2ccc(NC(=N)N)cc2)C(=O)NCc2ccccc2)cc1 (H-[Phe(4-guanidino)]-[Bip]-[Phe(4-guanidino)]-NHBn) | 5 (≈ 6.77 µM) | 0.9 | < 2.5 | 75 (≈ 102 µM) | – | – | – | – | –
18 | CC(C)(C)c1cc(C(C)(C)C)c2[nH]c(C(C)(C)C)c(C[C@H](N)C(=O)N[C@@H](CCCNC(=N)N)C(=O)NCCc3ccccc3)c2c1 | 2.5 (≈ 3.96 µM) | 5.27 | 2.5 (≈ 3.96 µM) | 10 (≈ 15.8 µM) | – | – | – | – | –
19 | NC(=O)[C@H](CCCN=C(N)N)NC(=O)[C@H](Cc1c[nH]c2ccccc12)NC(=O)[C@@H](N)CCCN=C(N)N (H-Arg-Trp-Arg-NH2) | – | 2.37 | > 200 | > 200 | – | – | 61.8 pmol/(s.cm2) | 15.1 | 2.57
20 | N=C(N)NCCC[C@H](N)C(=O)N[C@@H](Cc1ccc(NC(=N)N)cc1)C(=O)N[C@@H](Cc1c[nH]c2ccccc12)C(=O)NCc1ccccc1 (H-Arg-[Phe(4-guanidino)]-Trp-NHBn) | 15 (≈ 22.9 µM) | 0.38 | 50 (≈ 76.5 µM) | > 150 | – | – | – | – | –
21 | COC(=O)[C@H](CCCN=C(N)N)NC(=O)[C@@H](N)Cc1ccc(-c2ccccc2)cc1 (H-[Bip]-Arg-OMe) | – | 1.06 | 150 (≈ 365 µM) | > 200 | – | – | 57.2 pmol/(s.cm2) | 10.4 | –
22 | N=C(N)NCCC[C@H](NC(=O)[C@H](Cc1ccc(-c2ccccc2)cc1)NC(=O)[C@@H](N)CCCNC(=N)N)C(N)=O (H-Arg-[Bip]-Arg-NH2) | 50 (≈ 90.5 µM) | 0.01 | 200 (≈ 362 µM) | – | – | – | 56.7 pmol/(s.cm2) | -3.3 | –
23 | N=C(N)NCCC[C@H](NC(=O)[C@H](Cc1c[nH]c2ccccc12)NC(=O)[C@@H](N)CCCNC(=N)N)C(=O)NCc1ccccc1 (H-Arg-Trp-Arg-NHBn) | 25 (≈ 41.3 µM) | 0.77 | 75 (≈ 124 µM) | > 150 | – | – | 3.8 pmol/(s.cm2) | 87.6 | –

Reference: ChEMBL document CHEMBL1764999, “In vitro characterization of human peptide transporter hPEPT1 interactions and passive permeation studies of short cationic antimicrobial peptides” (J Med Chem, 2011)
